Measurements published in article PMC6851657 (Clinical Pharmacology and Therapeutics, 2019).
Where two headings read alike, the source gives them in different places.

Key:
CYP3A4 = CYP3A4 (Homo sapiens, UniProt P08684); details: in vitro phenotyping, normalized to 100%; cited from earlier work
[1] = single oral 0.25 mg, observed, cited from earlier work
CYP2C9 = CYP2C9 (Homo sapiens, UniProt P11712); format: in vitro ADME
Method in brief: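 Genotype-specific hepatic intrinsic clearance (CLint,h) was back-calculated from population PK total plasma clearance for each CYP2C9 genotype (*1/*1, *1/*2, *1/*3, *2/*2, *2/*3, *3/*3). Clearance was assumed to be entirely CYP-mediated hepatic metabolism, with purely passive hepatocyte uptake. CLint,h was split across CYP2C9, 3A4, 2B6, 2C8 and 2C19 by in vitro phenotyping fm. fu(mic) was set to 1. Values served as SimCYP PBPK inputs.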

Sequence of CYP2C9 (P11712 whole entry): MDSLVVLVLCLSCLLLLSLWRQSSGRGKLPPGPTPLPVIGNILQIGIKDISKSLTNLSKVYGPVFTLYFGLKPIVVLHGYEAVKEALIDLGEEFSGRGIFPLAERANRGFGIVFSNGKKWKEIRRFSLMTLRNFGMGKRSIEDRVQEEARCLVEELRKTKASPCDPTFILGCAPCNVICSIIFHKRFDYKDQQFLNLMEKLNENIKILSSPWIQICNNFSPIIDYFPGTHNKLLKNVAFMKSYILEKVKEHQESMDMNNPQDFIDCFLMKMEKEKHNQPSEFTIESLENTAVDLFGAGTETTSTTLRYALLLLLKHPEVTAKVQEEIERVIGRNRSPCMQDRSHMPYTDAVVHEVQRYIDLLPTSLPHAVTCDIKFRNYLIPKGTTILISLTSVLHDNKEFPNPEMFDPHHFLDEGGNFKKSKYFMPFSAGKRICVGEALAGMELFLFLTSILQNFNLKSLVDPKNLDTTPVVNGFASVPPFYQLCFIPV
Sequence of CYP3A4 (P08684 whole entry): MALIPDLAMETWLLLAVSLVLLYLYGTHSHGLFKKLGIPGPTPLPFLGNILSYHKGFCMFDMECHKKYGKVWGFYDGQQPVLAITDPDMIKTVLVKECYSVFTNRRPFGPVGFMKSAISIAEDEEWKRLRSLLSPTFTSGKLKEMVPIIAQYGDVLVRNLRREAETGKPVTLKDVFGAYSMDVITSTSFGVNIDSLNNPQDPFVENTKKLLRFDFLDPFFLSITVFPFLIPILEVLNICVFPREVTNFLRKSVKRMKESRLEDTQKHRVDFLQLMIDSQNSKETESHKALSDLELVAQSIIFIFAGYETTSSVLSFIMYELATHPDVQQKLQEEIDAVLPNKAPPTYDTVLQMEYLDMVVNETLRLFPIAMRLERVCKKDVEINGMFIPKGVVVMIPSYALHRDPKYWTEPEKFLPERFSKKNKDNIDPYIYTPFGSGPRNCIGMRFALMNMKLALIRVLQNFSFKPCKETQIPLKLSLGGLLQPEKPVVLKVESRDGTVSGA

For `CCc1cc(/C(C)=N/OCc2ccc(C3CCCCC3)c(C(F)(F)F)c2)ccc1CN1CC(C(=O)O)C1` [siponimod], the “contribution of CYP3A4 to metabolism” value (CYP3A4) is listed as 18.5%, the AUCinf ([1]; CYP2C9*1/*1) is listed as 70.5 (21.2) ng·hour/mL and the t1/2 ([1]; CYP2C9*1/*1) is listed as 28.1 (18.5) h. The AUCinf ([1]; CYP2C9*2/*3) was 144 (15.7) ng·hour/mL, the Cmax ([1]; CYP2C9*2/*3) was 2.45 (13.1) ng/mL and the t1/2 ([1]; CYP2C9*2/*3) was 50.9 (31.7) h. For the same molecule, the AUCinf ([1]; CYP2C9*3/*3) was 271 (22.4) ng·hour/mL, the Cmax ([1]; CYP2C9*3/*3) was 2.35 (29.0) ng/mL and the t1/2 ([1]; CYP2C9*3/*3) was 126 (12.7) h. It also gave a fmCYP2C9 (CYP2C9; CYP2C9*1/*1) of 0.804, a fmCYP2C9 (CYP2C9; CYP2C9*1/*2) of 0.788 and a fmCYP2C9 (CYP2C9; CYP2C9*1/*3) of 0.678. For the same molecule, the fmCYP2C9 (CYP2C9; CYP2C9*2/*2) was 0.727 and the fmCYP2C9 (CYP2C9; CYP2C9*2/*3) was 0.616.
